An excerpt weighted towards active compounds, which were near 2% of everything screened.
CRFBP-R2 agonist – CRF-BP/CRF-R2 complex agonism; activation, % at 13.2 µM; 350,000 compounds, 0.46% hits; HEK293 CRF-R2/CRF-BP, calcium dye fluorescence (FLIPR); percent of saturating CRF peptide response;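 active means activation of at least 50%, plus an integration ratio under a set limit after plate pattern correction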;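 further: plate controls were neutral control wells without compound for no effect and CRF at EC100 for full effect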
TRPML3 agonist – activates the human TRPML3 channel; HEK293 TRPML3-YFP, Fluo-8 calcium fluorescence; 100% = the carbachol control signal; activation, % at 3 µM; 220,000 compounds, 0.29% hits; AID 1448;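 active means activation above its plate's cutoff, the mean activation of the plate's test wells plus 3 SD, cut at about 12% in these data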;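 further: 0% = DMSO only wells and 100% = carbachol wells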
Target sequence (Q8TDD5 whole entry, looked up): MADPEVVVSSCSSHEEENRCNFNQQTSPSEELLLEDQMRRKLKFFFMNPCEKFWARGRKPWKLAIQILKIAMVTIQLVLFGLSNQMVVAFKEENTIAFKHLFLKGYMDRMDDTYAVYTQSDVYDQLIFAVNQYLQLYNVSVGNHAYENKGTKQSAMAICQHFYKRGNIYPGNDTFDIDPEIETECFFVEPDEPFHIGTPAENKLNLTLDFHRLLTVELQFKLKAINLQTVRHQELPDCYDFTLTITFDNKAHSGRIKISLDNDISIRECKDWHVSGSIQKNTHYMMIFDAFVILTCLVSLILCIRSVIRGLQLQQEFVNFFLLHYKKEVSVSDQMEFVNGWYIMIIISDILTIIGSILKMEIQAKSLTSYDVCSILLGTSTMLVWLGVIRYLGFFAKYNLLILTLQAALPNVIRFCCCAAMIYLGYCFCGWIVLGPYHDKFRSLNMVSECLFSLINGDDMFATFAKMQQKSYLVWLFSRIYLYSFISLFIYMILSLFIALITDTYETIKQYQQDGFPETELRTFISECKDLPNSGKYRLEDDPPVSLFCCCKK
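Material: TRPML3-YFP stable HEK293 cells | Dosing: One concentration, 3 µM nominal, 0.3% DMSO | Timing: 125 s total fluorescence read per well | Technique: Fluo-8 calcium dye fluorescence, ex 470-495, em 515-575 nm | Measure: Percent activation from peak-to-basal fluorescence ratio, scaled between DMSO and carbachol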
TRPN1 ag – activates the zebrafish TRPN1 channel. HEK293 zebrafish TRPN1-YFP, Fluo-8 calcium fluorescence; 100% = response to 87 µM carbachol. activation, % at 3 µM. 220,000 compounds, 0.18% hits. AID 1424;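 active means activation above its plate's cutoff, the mean activation of test wells on that plate plus 3 SD, cut at about 19% in these data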;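 further: 0% = DMSO alone and 100% = 87 µM carbachol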
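Assay system: Zebrafish TRPN1-YFP in HEK293 cells | Incubation: Dye loading 1 h at 37 °C, then 30 min room temperature | Measured by: Kinetic Fluo-8 fluorescence, ex 470-495, em 515-575 nm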
CRFBP-R2 block – CRF-BP/CRF-R2 complex antagonism; 350,000 compounds, 0.59% hits; inhibition, % at 11.8 µM; HEK293 CRF-R2/CRF-BP, CRF-induced calcium fluorescence; AID 588475;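 active means inhibition of the ligand-induced calcium signal above about 50% at the single tested concentration, limit read from the data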
GPR7 antag – antagonists of human GPR7 (neuropeptides B/W receptor 1); P48145; inhibition, % at 4.4 µM; 290,000 compounds, 1.1% hits; AID 1861; GPR7-expressing cells, fluorescence antagonist assay; in the data active means inhibition above about 16%, passing the limit was not always enough;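 further: cells stimulated with the agonist NPW; 0% = agonist with vehicle and 100% = vehicle without agonist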
GPR7 antag cf – confirmation of human GPR7 antagonists. shares compounds with GPR7 antag. GPR7-expressing cells, calcium fluorescence antagonist mode. inhibition, % at 4.4 µM. 2,400 compounds, 52% hits. AID 1952; in the data active means inhibition above about 24%;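 further: stimulated with the GPR7 agonist NPW; 0% = agonist plus vehicle and 100% = vehicle alone without agonist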
MCHR1 antagonist – counter-screen for GPR7 antagonists: antagonists of human MCHR1 | shares compounds with GPR7 antag | MCHR1-expressing cells, fluorescence antagonist assay | inhibition, % at 4.4 µM | 2,400 compounds, 62% hits | AID 2148; in the data active means inhibition above about 22%;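 further: 0% = vehicle with agonist and 100% = vehicle without agonist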
* hit, by the source's call; · = no result given.

SMILES	CRFBP-R2 agonist	TRPML3 agonist	TRPN1 ag	CRFBP-R2 block	GPR7 antag	GPR7 antag cf	MCHR1 antagonist
COCCCNC(=O)C[C@H]1C[C@H](C(=O)N(C(C)C)C(C)C)[C@@]2(C)c3[nH]c4ccc(Cl)cc4c3CCN2C1=O	-4	·	·	19	·	·	·
Cc1nc(-c2ccc(F)cc2)c(CC(=O)N(C)CC(=O)Nc2ccc(Cl)c(C(F)(F)F)c2)s1	5	·	·	-11	·	·	·
CCCCn1c(N)c(N(CC(C)C)C(=O)c2ccc(COc3ccccc3)o2)c(=O)[nH]c1=O	1	·	·	-7	26*	32*	21
COc1ccc2sc(N(CCCN(C)C)C(=O)c3nc4ccccc4s3)nc2c1	20	1	0	-11	-7	·	·
COc1ccc(CNC(=O)CSc2ncn[nH]2)cc1OC	3	·	·	-6	-2	·	·
Cc1cccc(Cn2c(C)nc3ccc([N+](=O)[O-])cc3c2=O)c1	1	·	·	23	45*	36*	43*
CC(CNC(=O)c1ccc(C#N)cc1)NC(=O)c1ccc(C#N)cc1 (configuration not stated)	3	·	·	13	9	·	·
N#CCC(=O)Nc1ccc(C(=O)OCC(=O)NC(=O)NCc2ccco2)cc1	1	·	·	-4	·	·	·
Cc1sc2ncnc(Sc3ccccc3C(=O)Nc3ccc(Br)cc3)c2c1C	-2	0	1	2	-3	·	·
O=C(NC1CCCC1)C(c1ccccn1)N(C(=O)c1csnn1)c1ccccc1Cl (configuration not stated)	-1	·	·	-3	-13	·	·
O=C(Nc1ccc(Cl)cc1)N1CCCN(Cc2ccc(F)cc2)C1	-1	1	0	-39	88*	43*	42*
CN1C(=O)C(O)(CC(=O)/C=C/C=C/c2ccccc2)c2ccccc21 (configuration not stated)	2	0	-1	-31	23*	-16	10
CC1c2[nH]c3ccccc3c2CCN1S(C)(=O)=O (configuration not stated)	0	0	1	4	26*	4	6
Cc1cccc(N2C(=O)c3cccc4c(N(C)CCO)ccc(c34)C2=O)c1	191*	30*	39*	-216	25*	34*	53*
Cc1ccc2c(=O)n3c(nc2c1)C(Cc1ccccc1)NC(=O)c1cc2ccccc2cc1-3 (configuration not stated)	3	·	·	-26	·	·	·
Cc1cc(C)c(CN2CCC(n3nccc3NC(=O)CCOc3ccccc3)CC2)cc1C	1	·	·	-18	0	·	·
O=[N+]([O-])c1ccc(NCCOc2ccccc2Cl)nc1	-4	·	·	11	16	·	·
O=C(COC(=O)c1ccccn1)NCc1ccccc1Cl	-1	0	-1	10	24*	1	15
Cc1ccc(OCCn2cc(C(=S)N3CCCC3)c3ccccc32)cc1C	1	-1	0	-10	27*	29*	68*
CCCCn1c(=N)n(CC(O)c2ccccc2)c2ccccc21 (configuration not stated)	0	-1	-1	2	31*	4	9
Cc1ccc(OCC(=O)Nc2cc(S(=O)(=O)N3CCCCC3)ccc2N2CCN(C)CC2)c(C)c1	1	·	·	8	·	·	·
COC(=O)c1ccc(-n2nnnc2SCc2ccccc2OC)cc1	2	0	-1	18	38*	37*	61*
O=C(OCC(=O)N1CCN(S(=O)(=O)c2ccccc2)CC1)c1ccc([N+](=O)[O-])o1	0	1	1	15	29*	-5	-1
CCCN1C(=O)/C(=C/c2ccc(C)s2)SC1=Nc1ccc(OC)cc1	3	1	2	-15	0	·	·
CCOC(=O)C(C(=O)N(C)Cc1ccccc1)C1CCCCC1 (configuration not stated)	-2	·	·	-15	32*	27*	30*
SMILES	CRFBP-R2 agonist	TRPML3 agonist	TRPN1 ag	CRFBP-R2 block	GPR7 antag	GPR7 antag cf	MCHR1 antagonist
CCOC(=O)N1CCN(C(=O)C(C)N(c2ccc(Oc3ccccc3)cc2)S(C)(=O)=O)CC1 (configuration not stated)	-2	1	1	-11	-9	·	·
O=C1C=C(c2ccccc2)OC(c2ccccc2)O1 (configuration not stated)	-2	-1	-2	-6	4	·	·
Cc1ccc(C(OCC(O)CNCc2ccc(F)cc2)c2ccccc2)cc1 (configuration not stated)	4	·	·	-5	41*	30*	65*
CCOC(=O)CSc1nc(N2CCOCC2)c2c(c1C#N)CC(C)(C)OC2	0	·	·	4	-11	·	·
CCOc1ccc(C(C)NC(=S)NCc2ccc(Cl)cc2)cc1 (configuration not stated)	95*	10	18	-96	30*	61*	70*
COC(=O)c1ccc(COc2cccc3c2CCN(Cc2ccccc2)C3=O)o1	9	1	1	34	29*	31*	57*
COc1ccccc1CCC(=O)OCC(=O)c1c(N)n(CC(C)C)c(=O)n(C)c1=O	2	·	·	8	·	·	·
Fc1ccc(CNC(=S)Nc2cccc(Cl)c2)cc1	1	6	12	28	36*	14	53*
COc1ccc(CNCCC(c2ccc(F)cc2)c2ccc(OC(C)C)cc2)cc1OC (configuration not stated)	4	1	2	-2	32*	43*	77*
COC(=O)c1cc(NC(=O)CN2C(=O)C(=O)N(C3CCCC3)C2=O)cc(C(=O)OC)c1	0	·	·	-1	·	·	·
CC(NC(=O)Cn1c(NCCO)nc2ccccc21)C1CC2CCC1C2 (configuration not stated)	0	0	0	-5	33*	27*	21
CCn1c(CNc2ccc(Cl)cc2)nnc1SCCN1CCCCC1	0	0	-1	24	·	·	15
COc1ccc(CCNc2oc(COc3ccccc3)nc2C#N)cc1	-2	-1	-1	50	0	·	·
O=C(NNC(=S)NC(=O)c1ccccc1)c1cccc([N+](=O)[O-])c1	49	·	·	12	-15	·	·
O=C(NCc1ccccc1)C1CCCN(S(=O)(=O)c2ccc(-n3cnnn3)cc2)C1 (configuration not stated)	-1	·	·	18	23*	8	6
CC(=O)c1ccc(C(=O)Nc2ccc3c(c2)C(=O)NC3=O)cc1	0	·	·	-2	22*	-11	6
CC(=O)c1cccc(NC(=O)c2ccc3c(c2)CCCC3)c1	0	·	·	-7	43*	8	41*
Cc1ccc(C)c(S(=O)(=O)C(C#N)c2nc3ccccc3nc2N2CCCC2)c1 (configuration not stated)	0	2	3	9	-13	·	·
Cc1onc(-c2ccccc2)c1C(=O)n1nnc2ccccc21	-1	0	0	-15	-15	·	·
CC(=O)CSc1ccc(-c2nc3cc(C)c(C)cc3[nH]2)cn1	1	0	3	-6	-2	·	·
N#CC1(c2ccccc2)CCC(NCCc2ccccc2)CC1 (configuration not stated)	-1	·	·	-2	40*	7	2
